The target in the experiment is Metabotropic glutamate receptor 1 (Rattus norvegicus) (UniProt P23385). Kind of experiment: rat mGlu1 allosteric modulation, glutamate curve shift, profiling panel, selectivity assay for mGlu5 PAM project, calcium fluorescence, HEK293A cells (AID 588736). Particulars: glutamate CRC shift, at 10 µM; for Emax: measured here: glutamate Emax with compound; for Emin: measured here: glutamate Emin with compound, stronger effect = higher value. Put shortly: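 Test system – rat mGlu1 in HEK293A cells · Also added – glutamate, 11-point dose-response series · Dosing – single 10 µM final test compound · Times – compound added at 1.5 s, glutamate curve at 142 s · Signal – Fluo4-AM calcium fluorescence · Evaluation – glutamate EC50 fold shift and %Emax versus vehicle · Benchmarks – vehicle-treated glutamate curves as reference for maximal response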

Active and inactive are the calls of the source.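 How the source made its calls: active means compound halving or more than doubling glutamate potency, or top glutamate response under 75% or over 125% of control; inactive means the rest.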

Metabotropic glutamate receptor 1 (Rattus norvegicus), sequence (P23385 whole entry, looked up): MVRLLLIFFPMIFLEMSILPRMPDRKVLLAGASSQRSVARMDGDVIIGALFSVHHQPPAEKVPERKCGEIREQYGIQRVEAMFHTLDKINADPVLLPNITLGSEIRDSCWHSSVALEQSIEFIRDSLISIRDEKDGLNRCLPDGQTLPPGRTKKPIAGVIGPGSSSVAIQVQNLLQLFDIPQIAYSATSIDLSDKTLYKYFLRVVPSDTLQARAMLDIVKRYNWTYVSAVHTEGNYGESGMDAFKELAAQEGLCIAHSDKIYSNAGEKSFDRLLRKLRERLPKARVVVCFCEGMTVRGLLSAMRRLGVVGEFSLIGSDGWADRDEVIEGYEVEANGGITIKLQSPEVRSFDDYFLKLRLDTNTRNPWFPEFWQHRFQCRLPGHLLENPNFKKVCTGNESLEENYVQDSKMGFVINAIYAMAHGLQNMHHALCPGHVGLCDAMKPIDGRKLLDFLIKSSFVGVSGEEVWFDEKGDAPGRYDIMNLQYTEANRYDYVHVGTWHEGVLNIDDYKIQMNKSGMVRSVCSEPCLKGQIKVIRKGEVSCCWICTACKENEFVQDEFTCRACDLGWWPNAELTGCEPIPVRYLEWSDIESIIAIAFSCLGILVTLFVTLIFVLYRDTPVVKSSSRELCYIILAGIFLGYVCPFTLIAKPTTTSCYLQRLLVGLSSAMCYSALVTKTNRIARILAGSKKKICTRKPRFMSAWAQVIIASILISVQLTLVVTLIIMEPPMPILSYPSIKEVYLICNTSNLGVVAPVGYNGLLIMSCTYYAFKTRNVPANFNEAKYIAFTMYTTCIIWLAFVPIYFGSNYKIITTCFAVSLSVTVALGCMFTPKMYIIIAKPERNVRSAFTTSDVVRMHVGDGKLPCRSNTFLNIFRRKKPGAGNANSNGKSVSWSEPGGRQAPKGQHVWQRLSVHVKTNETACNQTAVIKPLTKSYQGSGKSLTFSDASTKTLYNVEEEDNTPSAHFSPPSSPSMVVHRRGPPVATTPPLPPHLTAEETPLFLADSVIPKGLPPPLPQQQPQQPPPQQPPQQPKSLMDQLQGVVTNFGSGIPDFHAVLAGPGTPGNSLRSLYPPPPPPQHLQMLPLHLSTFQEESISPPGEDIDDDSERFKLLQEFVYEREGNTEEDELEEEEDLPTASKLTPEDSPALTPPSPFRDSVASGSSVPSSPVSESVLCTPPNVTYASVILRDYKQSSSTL

Broadly, the Emax is the greatest response seen or fitted, relative to the assay's reference. As to `C[C@@H](NC(=O)c1ccc(C#Cc2cccc(F)c2)cn1)C(C)(C)O`, the fold shift was 1.43 (inactive), the Emax amounted to 94% and the Emin was determined as 1%.
The corresponding values for `CC1(NC(=O)c2ccc(C#Cc3cccc(F)c3)cn2)COC1` are 0.93 (inactive), 91% and 1%.

For the origin of these results see PubChem BioAssay AID588736 (Vanderbilt Specialized Chemistry Center, 2011).
